According to ChEMBL document CHEMBL4184143 (J Med Chem, 2017):

What was measured:
MOLM-13 = test: Growth inhibition of human MOLM13 cells after 4 days by WST-8 assay; type: functional, cell-based; conditions: MOLM-13, 96 h
Summary of the method: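 MOLM-13 leukemia cells were seeded at 10,000 cells/well and exposed to serially diluted compound for 4 days. Signal was normalized to DMSO controls, and IC50 was fitted by nonlinear regression.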

MV4-11 [1] = test: Growth inhibition of human MV4-11 cells after 4 days by WST-8 assay; type: functional, cell-based; conditions: MV4-11, 96 h
[2] = target: T1, Bromodomain-containing protein 4 (Homo sapiens, UniProt O60885); test: Inhibition of FAM-labeled ZBA248 binding to recombinant human N-terminal His6-tagged BRD4 bromodomain 2 (333 to 460 residues) expressed in Rosetta2 DE3 cells after 30 mins by Flourescence polarization assay; type: biochemical
[3] = target: T1, Bromodomain-containing protein 4; test: Inhibition of FAM-labeled ZBA248 binding to recombinant human N-terminal His6-tagged BRD4 bromodomain 1 (44 to 168 residues) expressed in Rosetta2 DE3 cells after 30 mins by Flourescence polarization assay; type: biochemical
[4] = Drug level in SCID mouse at 25 mg/kg, po after 1 hr by LC-MS/MS analysis; type: ADME, organism-based; conditions: in vivo, read-out: Drug uptake
Summary of the method: (§1)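 SCID mice received a single oral dose of 25 mg/kg in 20% (v/v) PCP/70% (v/v) PBS vehicle. Blood was collected and centrifuged to plasma, which was stored at −80 °C. Plasma drug concentration was measured by a validated LC–MS/MS method.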

[5] = Drug level in SCID mouse at 25 mg/kg, po after 3 hrs by LC-MS/MS analysis; type: ADME, organism-based; conditions: in vivo, read-out: Drug uptake; summary of the method: as §1
[6] = Drug level in SCID mouse at 25 mg/kg, po after 6 hrs by LC-MS/MS analysis; type: ADME, organism-based; conditions: in vivo, read-out: Drug uptake; summary of the method: as §1
[7] = Half life in CD1 mouse liver microsomes at 1 uM by LC/MS method; type: ADME, microsome
[8] = Half life in Sprague-Dawley rat liver microsomes at 1 uM by LC/MS method; type: ADME, microsome
[9] = Half life in human liver microsomes at 1 uM by LC/MS method; type: ADME, microsome
MV4-11 [10] = test: Antitumor activity against human MV4-11 cells xenografted in SCID mouse assessed as tumor growth inhibition at 50 mg/kg, po qd measured 2 to 3 times weekly during treatment and once weekly post dose; type: functional; conditions: MV4-11, po, read-out: TGI
Summary of the method: (§2)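 At ~100 mm3, mice were randomized to treatment or vehicle control. Tumors were measured by electronic calipers. Animals were checked daily for signs of toxicity and weighed 2–3 times weekly on treatment, then at least weekly afterwards.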

Mus musculus [11] = test: Toxicity in SCID mouse implanted with human MV-411 cells assessed as weight loss at 50 mg/kg, po qd measured 2 to 3 times weekly during treatment and weekly post dose; type: organism-based; conditions: in vivo; summary of the method: as §2
Mus musculus [12] = test: Toxicity in SCID mouse implanted with human MV4-11 cells at 50 mg/kg, po qd measured 2 to 3 times weekly during treatment and once weekly post dose; type: organism-based; conditions: in vivo; summary of the method: as §2
[13] = Half life in Sprague-Dawley rat at 25 mg/kg, po by LC/MS method; type: ADME, organism-based; conditions: in vivo
Summary of the method: (§3)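 Sprague Dawley rats were dosed iv at 5 mg/kg or orally at 25 mg/kg, with compound dissolved in 20% (v/v) PCP/70% (v/v) PBS vehicle. Blood was drawn by catheter at 0, 5, 15, 30 min and 1, 2, 4, 6, 8, 24 h and spun to plasma, which was stored at −80 °C. Plasma drug was quantified by a validated LC–MS/MS method, and parameters were derived noncompartmentally.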

[14] = Cmax in Sprague-Dawley rat at 25 mg/kg, po by LC/MS method; type: ADME, organism-based; parameters: dose 25 mg/kg, route oral; conditions: in vivo; summary of the method: as §3
[15] = AUC (0 to t) in Sprague-Dawley rat at 25 mg/kg, po by LC/MS method; type: ADME, organism-based; conditions: in vivo; summary of the method: as §3
[16] = Aqueous solubility of the compound in 5% DMSO/10% cremophor/85% saline; type: physicochemical; conditions: buffer

Structure (SMILES)	IC50 (MOLM-13) [µM]	IC50 (MV4-11 [1]) [µM]	IC50 [2] [µM]	Ki [2] [µM]	IC50 [3] [µM]	Ki [3] [µM]	other results
COc1cc2c(cc1-c1c(C)noc1C)[nH]c1nc(C)nc(-c3cccc4cccnc34)c12		0.334	0.193	0.0582	0.412	0.129	
COc1cc2c(cc1-c1c(C)noc1C)[nH]c1nc(C)nc(-c3cccc4ccncc34)c12	1.14	> 1	0.167	0.0523	0.316	0.0786	
COc1cc2c(cc1-c1c(C)noc1C)[nH]c1nc(C)nc(-c3cccc4cnccc34)c12	0.656	0.295	0.436	0.146	0.451	0.139	
COc1cc2c(cc1-c1c(C)noc1C)[nH]c1ncnc(Cl)c12			1.76	0.476	1.13	0.387	
COc1cc2c(cc1-c1c(C)noc1C)[nH]c1ncnc(-c3ccoc3)c12	> 10	2.86	0.18	0.0564	0.155	0.0443	
COc1cc2c(cc1-c1c(C)noc1C)[nH]c1ncnc(-n3nnc4ccccc43)c12	> 10	> 10	> 1	> 1	> 1	> 1	
COc1cc2c(cc1-c1c(C)noc1C)[nH]c1ncnc(-c3cn[nH]c3)c12			0.199	0.057	0.393	0.131	
COc1cc2c(cc1-c1c(C)noc1C)[nH]c1ncnc(-n3ccnc3)c12	9.27	1.06	1.14	0.335	1.46	0.456	
COc1cc2c(cc1-c1c(C)noc1C)[nH]c1ncnc(-c3cc[nH]c3)c12	0.612	0.253	0.108	0.0306	0.165	0.0519	
COc1cc2c(cc1-c1c(C)noc1C)[nH]c1ncnc(-c3c(C)noc3C)c12	0.709	0.182	0.164	0.0687	0.102	0.0412	
COc1cc2c(cc1-c1c(C)noc1C)ncc1[nH]c(=O)n([C@H](C)c3ccccn3)c12							inhibition in vivo at 50 mg/kg (MV4-11 [10]): > 80%; Activity (Mus musculus [11]): Non-Toxic; Activity (Mus musculus [12]): Non-Toxic
COc1cc2c(cc1-c1c(C)noc1C)[nH]c1nc(C)nc(-c3cnc4ccccc4c3)c12	0.716	0.423	0.128	0.0426	0.397	0.136	
COc1cc2c(cc1-c1c(C)noc1C)[nH]c1ncnc(-c3cnoc3)c12			1.88	0.641	2.06	0.655	

Second part, led by results:

IC50 (MOLM-13) [µM]	IC50 (MV4-11 [1]) [µM]	IC50 [2] [µM]	Ki [2] [µM]	IC50 [3] [µM]	Ki [3] [µM]	Structure (SMILES)	other results
0.489	0.19	0.0227	0.0071	0.0116	0.007	COc1cc2c(cc1-c1c(C)noc1C)[nH]c1ncnc(-c3c[nH]c4cnccc34)c12	
0.076	0.028	0.0155	0.0031	0.0309	0.0101	COc1cc2c(cc1-c1c(C)noc1C)[nH]c1nc(C)nc(-c3cccc4ncccc34)c12	
0.036	0.006	0.0117	0.0027	0.0241	0.007	COc1cc2c(cc1-c1c(C)noc1C)[nH]c1ncnc(-c3c(C4CC4)n[nH]c3C)c12	concentration at 1 h [4]: 2200 ng/mL; concentration at 3 h [5]: 872 ng/mL; concentration at 6 h [6]: 72 ng/mL
0.262	0.015	0.0094	0.0028	0.0294	0.0099	COc1cc2c(cc1-c1c(C)noc1C)[nH]c1ncnc(-n3cnc4ccccc43)c12	
0.127	0.013	0.0259	0.0091	0.0108	0.0042	COc1cc2c(cc1-c1c(C)noc1C)[nH]c1ncnc(-c3c(C)[nH]c4cnccc34)c12	
0.38	0.029	0.0122	0.0028	0.0324	0.0093	COc1cc2c(cc1-c1c(C)noc1C)[nH]c1ncnc(-c3c(C)oc4ccccc34)c12	
0.139	0.013	0.0265	0.0065	0.0487	0.028	COc1cc2c(cc1-c1c(C)noc1C)[nH]c1ncnc(-c3cnn4ccccc34)c12	
> 10	> 10	0.0749	0.0225	0.147	0.0851	COc1cc2c(cc1-c1c(C)noc1C)[nH]c1ncnc(-c3nn(C)c4ccccc34)c12	
0.193	0.095	0.0897	0.0312	0.0409	0.0185	COc1cc2c(cc1-c1c(C)noc1C)[nH]c1ncnc(-c3c(C)nn(C)c3C)c12	
0.124	0.047	0.0127	0.0038	0.0356	0.0095	COc1cc2c(cc1-c1c(C)noc1C)[nH]c1nc(C)nc(-c3cncc4ccccc34)c12	
0.233	0.099	0.0635	0.0202	0.0517	0.0197	COc1cc2c(cc1-c1c(C)noc1C)[nH]c1ncnc(-c3c(C)n[nH]c3C)c12	
0.243	0.069	0.0146	0.0042	0.0731	0.0318	COc1cc(-c2nc(C)nc3[nH]c4cc(-c5c(C)noc5C)c(OC)cc4c23)c2ccccc2n1	
0.069	0.017	0.0052	0.0016	0.0197	0.0057	COc1cc2c(cc1-c1c(C)noc1C)[nH]c1nc(C)nc(-c3cc(C)nc4ccccc34)c12	t1/2 [7]: > 1 h; t1/2 [8]: > 1 h; t1/2 [9]: > 1 h
0.971	0.077	0.0927	0.0269	0.393	0.122	COc1cc2c(cc1-c1c(C)noc1C)[nH]c1nc(C)nc(-c3cc(C(F)(F)F)nc4ccccc34)c12	
0.205	0.057	0.0055	0.0011	0.0203	0.0049	COc1cc2c(cc1-c1c(C)noc1C)[nH]c1ncnc(-c3c[nH]c4ccccc34)c12	
		0.0264	0.0104	0.0392	0.012	COc1cc2c(cc1-c1c(C)noc1C)[nH]c1ncnc(N[C@H](C)c3ccccn3)c12	
0.02	0.002	0.0019	< 0.0005	0.0061	0.0008	COc1cc2c(cc1-c1c(C)noc1C)[nH]c1nc(C)nc(-c3c(C)[nH]c4ccccc34)c12	t1/2 [7]: > 1 h; t1/2 [8]: > 1 h; t1/2 [9]: 0.15 h
0.065	0.0066	0.0011	< 0.0005	0.005	0.0007	COc1cc2c(cc1-c1c(C)noc1C)[nH]c1ncnc(-c3c(C)[nH]c4ccccc34)c12	half-life [13]: 1.7 h; Cmax [14]: 1400 ng/mL; AUC(0-t) [15]: 13400 ng·h/mL; t1/2 [7]: 0.067 h; t1/2 [8]: > 1 h; t1/2 [9]: 0.13 h; solubility [16]: Insoluble
